Laboratory results published in ChEMBL document CHEMBL1781886, “Monoterpenoid indole alkaloids from Gardneria ovata” (J Nat Prod, 2011).

How the values were obtained:
Type in all cases: functional, cell-based
SMMC-7721 = assay: Cytotoxicity against human SMMC7721 cells by MTT assay
Method in brief: (§1)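 MTT viability read-out on five human cancer lines tested in parallel: breast MCF-7, hepatocellular SMMC-7721, myeloid leukemia HL-60, colon SW480 and lung A-549. IC50 derived by the Reed and Muench method.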

HL-60 = assay: Cytotoxicity against human HL60 cells by MTT assay; method in brief: as §1
SW480 = assay: Cytotoxicity against human SW480 cells by MTT assay; method in brief: as §1
MCF7 = assay: Cytotoxicity against human MCF7 cells by MTT assay; method in brief: as §1
A549 = assay: Cytotoxicity against human A549 cells by MTT assay; method in brief: as §1

Measured: IC50

COC/C=C1\CN2[C@H]3C[C@@H]1[C@@H]1COC4=Nc5cc6c(c(O[C@@H]7O[C@H](CO)[C@@H](O)[C@H](O)[C@H]7O)c5[C@@]43C[C@@H]12)OCO6
> 40 µM: SMMC-7721 | HL-60 | SW480 | MCF7 | A549

C/C=C1/C[N+]2([O-])[C@H]3C[C@@]45C(=Nc6cc7c(c(OC)c64)OCO7)OC[C@H]3[C@H]1C[C@@H]52
> 40 µM: SMMC-7721 | HL-60 | SW480 | MCF7 | A549

COC/C=C1\C[N+]2([O-])[C@H]3C[C@@]45C(=Nc6cc7c(c(OC)c64)OCO7)OC[C@H]3[C@H]1C[C@@H]52
> 40 µM: SMMC-7721 | HL-60 | SW480 | MCF7 | A549

COc1c2c(cc3c1[C@@]14C[C@H]5[C@@H](COC1=N3)[C@H]1C[C@@H]4N5C/C1=C\CO)OCO2
> 40 µM: SMMC-7721 | HL-60 | SW480 | MCF7 | A549

C/C=C1/CN2[C@H]3C[C@@H]1[C@@H]1COC4=Nc5c(OC)cc(OC)cc5[C@@]43C[C@@H]12
> 40 µM: SMMC-7721 | HL-60 | SW480 | MCF7 | A549

C/C=C1/CN2[C@H]3C[C@@H]1[C@@H]1COC4=Nc5c(cc(OC)c(OC)c5OC)[C@@]43C[C@@H]12
> 40 µM: SMMC-7721 | HL-60 | SW480 | MCF7 | A549

COc1cc(OC)c2c(c1)[C@@]13C[C@H]4[C@@H](COC1=N2)[C@H]1C[C@@H]3N4C/C1=C\CO
> 40 µM: SMMC-7721 | HL-60 | SW480 | MCF7 | A549

C/C=C1/C[N+]2([O-])CC[C@]34C=C(CO)[C@H]1C[C@@]32Nc1ccccc14 (stereo not given in full)
> 40 µM: SMMC-7721 | HL-60 | SW480 | MCF7 | A549
